These results are taken from ChEMBL document CHEMBL5576114, “Inhibition of DXR in the MEP pathway with lipophilic N-alkoxyaryl FR900098 analogs” (RSC Med Chem, 2024).

Data set [1] in a line: Cytotoxicity against human HepG2 cells assessed as reduction in cell viability after 24 hrs by Cell Titer Glo assay. Type of data set: toxicity, cell-based. The essentials: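 HepG2 cells in DMEM with 4 mM L-glutamine and 4.5 g/L glucose, trypsinized and plated from a 4×10^5 cells/mL suspension. Compounds were tested as two-fold dilutions from 100 to 0.1 µg/mL, with a DMSO-only control, in duplicate. After 24 h at 37 °C, 5% CO2, CellTiter-Glo luminescence was read after 20 min in the dark.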
(In general: In ATP-based viability assays light output follows the ATP content of the culture.)

Data set [2] addresses T1, 1-deoxy-D-xylulose 5-phosphate reductoisomerase (Mycobacterium tuberculosis, UniProt P9WNS1).
T1 sequence (P9WNS1 whole entry): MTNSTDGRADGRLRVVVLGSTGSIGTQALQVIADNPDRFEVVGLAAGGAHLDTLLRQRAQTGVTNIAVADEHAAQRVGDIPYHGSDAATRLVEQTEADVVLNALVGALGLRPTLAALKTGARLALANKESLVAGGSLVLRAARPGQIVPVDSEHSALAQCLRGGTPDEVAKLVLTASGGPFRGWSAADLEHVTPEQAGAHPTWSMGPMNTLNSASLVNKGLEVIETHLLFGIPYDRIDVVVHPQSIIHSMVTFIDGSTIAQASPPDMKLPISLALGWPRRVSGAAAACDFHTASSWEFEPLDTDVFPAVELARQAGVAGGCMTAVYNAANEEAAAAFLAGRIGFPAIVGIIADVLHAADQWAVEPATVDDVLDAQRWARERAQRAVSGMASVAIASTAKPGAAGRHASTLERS
The experiment in a line: Inhibition of Mycobacterium tuberculosis DXR expressed in Escherichia coli BL21 CodonPlus (DE3)-RIL cells using DOXP as substrate in presence of NADPH by UV-visible spectrophotometry.

Data set [3] concerns Mycobacterium tuberculosis. The experiment in a line: Antibacterial activity against Mycobacterium tuberculosis H37Rv assessed as reduction in bacterial growth incubated for 2 weeks by macroscopic plate reader analysis. Format: functional. To be noted: 336 h. The essentials: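 H37Rv grown in 7H9 broth with 0.08% NaCl, 0.4% glucose, 0.05% casitone and 0.05% tyloxapol, then diluted 1:500. Compounds were made as 20 mg/mL DMSO stocks and run as eleven 2-fold serial dilutions. Plates were held 2 weeks at 37 °C and MIC99 was read macroscopically. Three independent measurements.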

Data set [4] has as its system Plasmodium falciparum. The data set can be described thus: Antiplasmodial activity against Plasmodium falciparum E1-C12 harboring with had1 mutation assessed as reduction in parasite growth by measuring DNA content after 3 days by PicoGreen staining based FLUOstar omega microplate reader analysis. The note with it: time 3.0 day. Type of data set: functional, organism-based. The essentials: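 E1-C12 (had1) parasites, asynchronous, at 2% hematocrit in RPMI-1640/0.5% Albumax with hypoxanthine, under 5% O2/5% CO2/90% N2 at 37 °C. Started at 0.5% parasitemia and dosed at 1.2 nM–492.4 µM. After 3 days, DNA was stained with PicoGreen (ex 485/em 528). IC50 came from a 4-parameter fit; technical duplicates, biological triplicates.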

For data set [5], the target named is T2, 1-deoxy-D-xylulose 5-phosphate reductoisomerase, apicoplastic (Plasmodium falciparum (isolate 3D7)) (UniProt Q8IKG4).
T2 sequence (whole entry): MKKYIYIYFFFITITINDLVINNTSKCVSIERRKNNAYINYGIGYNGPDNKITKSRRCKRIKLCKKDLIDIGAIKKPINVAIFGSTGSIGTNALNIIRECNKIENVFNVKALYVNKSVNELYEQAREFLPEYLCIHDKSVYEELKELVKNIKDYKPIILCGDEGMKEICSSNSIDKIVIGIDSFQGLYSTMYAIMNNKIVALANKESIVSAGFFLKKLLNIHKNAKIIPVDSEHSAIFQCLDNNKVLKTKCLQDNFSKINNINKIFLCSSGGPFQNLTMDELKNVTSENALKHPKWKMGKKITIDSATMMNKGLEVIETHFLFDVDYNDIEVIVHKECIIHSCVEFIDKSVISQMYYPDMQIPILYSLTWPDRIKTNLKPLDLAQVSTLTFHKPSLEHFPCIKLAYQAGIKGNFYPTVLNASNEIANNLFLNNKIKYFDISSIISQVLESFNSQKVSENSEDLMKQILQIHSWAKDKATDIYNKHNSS
The experiment in a line: Inhibition of Plasmodium falciparum DXR expressed in Escherichia coli BL21 CodonPlus (DE3)-RIL cells using DOXP as substrate at 100 uM in presence of NADPH by UV-visible spectrophotometry relative to control. The essentials:
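PfDXR single-point test at 100 µM inhibitor. Conditions: 0.86 µM IMAC-purified enzyme, 100 mM Tris pH 7.8, 25 mM MgCl2, 150 µM NADPH, 37 °C. Reaction was started with 144 µM DOXP, and NADPH oxidation was monitored at 340 nm. Percent remaining activity was reported; technical duplicates.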

Data set [6] concerns the target T3, 1-deoxy-D-xylulose 5-phosphate reductoisomerase (Mycobacterium tuberculosis) (UniProt P9WNS1).
T3 sequence (whole entry): T1 sequence (P9WNS1 whole entry)
The data set can be described thus: Inhibition of Mycobacterium tuberculosis DXR expressed in Escherichia coli BL21 CodonPlus (DE3)-RIL cells using DOXP as substrate at 100 uM in presence of NADPH by UV-visible spectrophotometry relative to control. The essentials:
(§1)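 Recombinant MtbDXR (pET101/D-TOPO in E. coli BL21 CodonPlus (DE3)-RIL, IMAC-purified) at 0.89 µM in 100 mM MES pH 6.5, 25 mM MgCl2, 150 µM NADPH, 47 µM DOXP, 37 °C. Inhibitor was tested at a single 100 µM. NADPH oxidation was followed at 340 nm, and percent remaining activity was reported. Technical duplicates.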

Data set [7] relates to Plasmodium falciparum. The experiment in a line: Antiplasmodial activity against Plasmodium falciparum 3D7 assessed as reduction in parasite growth by measuring DNA content after 3 days by PicoGreen staining based FLUOstar omega microplate reader analysis. Format: functional, organism-based. To be noted: 3D7, 72 h. The essentials:
(§2)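 Asynchronous cultures in 2% hematocrit, RPMI-1640 complete medium with 0.5% Albumax, under 5% O2/5% CO2/90% N2 at 37 °C. Diluted to 0.5% parasitemia, inhibitors 1.2 nM to 492.4 µM added at start. Growth read after 3 days as DNA content by PicoGreen fluorescence (485/528 nm). IC50 from 4-parameter nonlinear regression; technical duplicate, biological triplicate.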

The subject of data set [8] is Plasmodium falciparum. The data set can be described thus: Antiplasmodial activity against Plasmodium falciparum E1-C12 harboring with had1 mutation assessed as reduction in parasite growth by measuring DNA content after 3 days in presence of IPP by PicoGreen staining based FLUOstar omega microplate reader analysis. To be noted: time 3.0 day. Format: functional, organism-based. Put shortly: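 IPP rescue in had1 E1-C12 parasites: 125 µM IPP was present for the whole assay. Cultures at 2% hematocrit in Albumax-supplemented RPMI, 5% O2/5% CO2, 37 °C, started at 0.5% parasitemia. Inhibitors were dosed at 1.2 nM–492.4 µM, and growth was read after 3 days by PicoGreen fluorescence. 4-parameter fit; duplicate wells, biological triplicates.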

The target of data set [9] is T4, 1-deoxy-D-xylulose 5-phosphate reductoisomerase, apicoplastic (Plasmodium falciparum (isolate 3D7), UniProt Q8IKG4).
T4 sequence (Q8IKG4 whole entry): T2 sequence (whole entry)
The experiment in a line: Inhibition of Plasmodium falciparum DXR expressed in Escherichia coli BL21 CodonPlus (DE3)-RIL cells using DOXP as substrate in presence of NADPH by UV-visible spectrophotometry.

The subject of data set [10] is Mycobacterium tuberculosis. The experiment in a line: Antibacterial activity against Mycobacterium tuberculosis H37Rv assessed as reduction in bacterial growth. Format: functional.
For data set [11], the target named is T1, 1-deoxy-D-xylulose 5-phosphate reductoisomerase. The data set can be described thus: Inhibition of Mycobacterium tuberculosis DXR using DXP as substrate preincubated for 10 mins followed by NADPH addition and measured after 5 mins by spectrophotometric assay.
In data set [12] the target is T4, 1-deoxy-D-xylulose 5-phosphate reductoisomerase, apicoplastic. The data set can be described thus: Inhibition of Plasmodium falciparum DXR.
Data set [13] deals with T3, 1-deoxy-D-xylulose 5-phosphate reductoisomerase (Mycobacterium tuberculosis). The experiment in a line: Inhibition of Mycobacterium tuberculosis DXR expressed in Escherichia coli BL21 CodonPlus (DE3)-RIL cells assessed as remaining activity using DOXP as substrate at 100 uM in presence of NADPH by UV-visible spectrophotometry relative to control. The essentials: as §1

Data set [14] concerns Plasmodium falciparum. The data set can be described thus: Antiplasmodial activity against Plasmodium falciparum. Type of data set: functional, organism-based. Put shortly:
as §2

As a reminder, the IC50 is the point on the concentration scale where inhibition reaches its midpoint. In general, MIC refers to the lowest concentration that inhibits growth of the organism. For orientation: inhibition means how much of the control response was suppressed.

Converted amounts (≈) assume the structure as drawn. The source made the active and inactive calls. No cut-off for these calls is given here.

As to `CC(=O)N(CCC(c1ccc(Cl)c(Cl)c1)P(=O)(O)O)OC(C)c1ccc(F)cc1` (stereo unspecified), the IC50 at 24 h in data set [1] is > 200 µM. Besides, the IC50 in data set [2] stood at 4780 nM; in [7] it was 2420 nM; in data set [9] it was 470 nM. Also, in data set [3], the minimal inhibitory concentration (MIC) was > 200 µM. For the same molecule, in data set [4], the result was Active. For the same molecule, the inhibition in data set [5] and in data set [6] was > 90% throughout. Moreover, the result in data set [8] was inactive.
With `COc1ccc(C(C)ON(CCC(c2ccc(Cl)c(Cl)c2)P(=O)(OCOC(=O)C(C)(C)C)OCOC(=O)C(C)(C)C)C(C)=O)cc1` (stereo unspecified), the IC50 at 24 h in data set [1] was > 140 µM. Besides, in data set [3], the minimum inhibitory concentration (MIC) is 6.5 µM (≈ 4.58 µg/mL). The result in data set [4] was Active. Also, in data set [7], the IC50 was 370 nM. Further, in [8], the outcome was inactive.
`CC(=O)N(O)CCCP(=O)(O)O` [FR-900098]: the MIC in data set [10] was > 500 µg/mL. In addition, the IC50 stood at 2910 nM in data set [11] and 22 nM in data set [12].
Consider `COc1ccc(C(C)ON(CCC(c2ccc(Cl)c(Cl)c2)P(=O)(O)O)C(C)=O)cc1` (stereo unspecified), for which, in data set [1], the IC50 at 24 h is > 200 µM. Besides, the concentration for half-maximal inhibition (IC50) in data set [2] was 780 nM; in [7], 300 nM; in data set [9], 110 nM. Also, the MIC in data set [3] was > 98 µM. In addition, in data set [4], the outcome was Active. For the same molecule, the inhibition in data set [5] and in data set [6] was > 90% each time. Moreover, the outcome in data set [8] was inactive.
In the case of `CC(=O)N(CCC(c1ccc(Cl)c(Cl)c1)P(=O)(O)O)OC(C)c1ccc(C)cc1` (stereo unspecified), the half-maximal inhibitory concentration (IC50) at 24 h in data set [1] was > 200 µM. For the same molecule, in data set [3], the minimal inhibitory concentration (MIC) was > 101 µM. The outcome in data set [4] was Active. Besides, the inhibition in data set [5] is > 90%. For the same molecule, the IC50 in data set [7] stood at 3530 nM; in data set [9], 1210 nM. Moreover, the Activity in data set [13] turned out to be 30.7%. The outcome in data set [8] was inactive.
With `O=CN(O)CCCP(=O)(O)O` [FOSMIDOMYCIN], the MIC in data set [10] was > 500 µg/mL. Besides, the midpoint of inhibition in data set [14], the IC50, lay at 1020 nM.
